Several values for one entry are separate records, joined by “and”; a condition that tells them apart may be missing. Equal entries are not always repeated.
Tests used:
DEGR-factor XIa = DEGR-factor XIa (Homo sapiens, UniProt P03951); assay: Fluorescence-based binding affinity, dansyl fluorescence; conditions: saturating ligand, λEX 345 nm
factor XI (zymogen) = factor XI (zymogen) (Homo sapiens, UniProt P03951); assay type: binding; conditions: intrinsic tryptophan fluorescence, pH 7.4, 37 °C
How it was run: (§1)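 Human plasma factor XI or factor XIa (105 nM) was titrated at 37 °C with aliquots of 200–250 μM aqueous ligand in 50 mM Tris-HCl pH 7.4, 150 mM NaCl, 0.1% PEG8000. Intrinsic tryptophan fluorescence (λEX 280 nm) was followed. ΔF/F0 versus ligand concentration was fitted to a quadratic binding equation for KD and ΔFMAX.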

DEGR-FXIa = DEGR-FXIa (Homo sapiens, UniProt P03951); assay: Salt dependence of affinity of DEGR-FXIa; assay type: binding
Sequence of DEGR-FXIa (P03951 19-387 limits assumed): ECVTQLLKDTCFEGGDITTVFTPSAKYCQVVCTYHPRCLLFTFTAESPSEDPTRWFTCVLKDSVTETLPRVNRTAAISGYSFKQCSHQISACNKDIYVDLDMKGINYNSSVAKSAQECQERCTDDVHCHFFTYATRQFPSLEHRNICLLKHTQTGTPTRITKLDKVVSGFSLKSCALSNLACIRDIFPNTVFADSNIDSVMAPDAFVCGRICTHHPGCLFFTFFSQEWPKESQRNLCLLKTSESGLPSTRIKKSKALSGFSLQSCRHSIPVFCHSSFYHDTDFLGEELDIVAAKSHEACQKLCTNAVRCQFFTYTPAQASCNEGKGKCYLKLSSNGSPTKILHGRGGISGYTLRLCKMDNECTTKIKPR
Sequence of DEGR-FXIa (P03951 388-625 limits assumed): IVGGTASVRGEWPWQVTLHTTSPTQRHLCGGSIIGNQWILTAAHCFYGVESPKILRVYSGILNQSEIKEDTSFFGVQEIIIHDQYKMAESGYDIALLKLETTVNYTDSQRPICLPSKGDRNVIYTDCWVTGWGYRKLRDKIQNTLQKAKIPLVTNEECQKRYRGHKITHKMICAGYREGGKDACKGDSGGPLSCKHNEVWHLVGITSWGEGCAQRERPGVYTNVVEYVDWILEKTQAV
How it was run: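 DEGR-factor XIa (250 nM) was titrated with ligand solutions at 37 °C in 50 mM Tris-HCl pH 7.4, 0.1% PEG8000, at 25, 50, 100 or 150 mM NaCl. Dansyl fluorescence was read at 547 nm (excitation 345 nm), and a quadratic fit gave KD,obs. […] At least two experiments were run.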

human factor XIa = human factor XIa (Homo sapiens, UniProt P03951); assay: Fluorescence-based binding affinity, intrinsic tryptophan fluorescence; conditions: pH 7.4, 37 °C
Sequence of human factor XIa (P03951 19-387 limits assumed): as the sequence (P03951 19-387 limits assumed) above
Sequence of human factor XIa (P03951 388-625 limits assumed): as the sequence (P03951 388-625 limits assumed) above
How it was run: as §1

Sequence of factor XI (zymogen) (P03951 19-625): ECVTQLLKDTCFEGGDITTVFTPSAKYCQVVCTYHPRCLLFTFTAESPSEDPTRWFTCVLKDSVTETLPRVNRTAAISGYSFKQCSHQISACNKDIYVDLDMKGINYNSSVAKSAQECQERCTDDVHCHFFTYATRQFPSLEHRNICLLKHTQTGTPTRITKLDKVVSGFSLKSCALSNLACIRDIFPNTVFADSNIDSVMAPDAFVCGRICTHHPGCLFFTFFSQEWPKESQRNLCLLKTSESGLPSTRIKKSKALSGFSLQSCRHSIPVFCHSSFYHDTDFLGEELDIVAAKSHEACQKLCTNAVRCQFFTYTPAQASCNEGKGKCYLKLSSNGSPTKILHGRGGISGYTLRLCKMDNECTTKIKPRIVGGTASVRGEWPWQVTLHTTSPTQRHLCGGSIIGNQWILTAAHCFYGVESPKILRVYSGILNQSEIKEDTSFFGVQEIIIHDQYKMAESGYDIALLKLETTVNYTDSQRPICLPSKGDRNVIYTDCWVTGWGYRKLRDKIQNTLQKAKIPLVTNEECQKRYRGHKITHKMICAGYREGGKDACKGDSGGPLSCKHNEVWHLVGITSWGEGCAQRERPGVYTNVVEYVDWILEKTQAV
Sequence of DEGR-factor XIa (P03951 19-387 limits assumed): as the sequence (P03951 19-387 limits assumed) above
Sequence of DEGR-factor XIa (P03951 388-625 limits assumed): as the sequence (P03951 388-625 limits assumed) above

blue-shift of emission wavelength of DEGR-FXIa (DEGR-factor XIa): ~3 nm
Kd (factor XI (zymogen)): 1800 ± 400 nM
Z (number of ion-pairs formed) (DEGR-FXIa; pH 7.4, 37 °C): 0.64 ± 0.04
intercept of log KD,obs versus log[Na] (DEGR-FXIa; pH 7.4, 37 °C): –5.00 ± 0.04
slope of log KD,obs versus log[Na] (DEGR-FXIa; pH 7.4, 37 °C): 0.52 ± 0.03
ΔG0NI (binding energy due to nonionic forces) (DEGR-FXIa; pH 7.4, 37 °C): 7.08 kcal/mol and 7.1 ± 0.02 kcal/mol
ΔG0NI (nonionic binding energy contribution to the total) (DEGR-FXIa; pH 7.4, 37 °C): 90.5%
ΔG0I (binding energy due to ionic forces) (DEGR-FXIa; pH 7.4, I 0.15): 0.75 kcal/mol
Kd (DEGR-FXIa; read-out: KD,NI (nonionic affinity), dissociation constant at [Na+] = 1 M): 10100 ± 400 nM
Kd (human factor XIa): 900 ± 200 nM
ΔFMAX (human factor XIa): –68 ± 2%
Substance: heparin octasaccharide [H8]
